Results collected from several papers.
Lines come from different studies, so protocols differ. pIC50: −log10 of the molar value.
Observed: cell growth or viability

Structure (SMILES)	cell line	test	conditions	pIC50
COc1c(Cl)cccc1Nc1c(-c2ccncc2OC[C@@H]2COCCO2)[nH]c2c1C(=O)NCC2	NCI-N87	ATP luminescence	–	7.90
O=P1(C2CCCCC2)CCCCC1	SW480	MTT	72 h	5.29
NNc1nc2ccc(Br)cc2c(=O)n1-c1ccc(Cl)cc1	SW480	MTT	48 h	4.96
COc1ccc(Nc2ncnc3c2ncn3Cc2ccc(C(=O)Nc3ccccc3N)cc2)cc1	MM1.S	MTT	72 h	4.80
C=C1CC[C@@H]2[C@](C)(CO)[C@H](O)CC[C@@]2(C)[C@@H]1C/C=C1/C(=O)OC[C@H]1O	SW480	MTT	48 h	5.35
Cc1cc2c(C(=O)O)cccc2n1-c1nc2c(c(NCc3ccccc3)n1)CCCN2	MM1.S	–	72 h	6.05
COc1cccc2c1C(=O)c1c(O)c3c(c(O)c1C2=O)C[C@@](O)(C(=O)CO)C[C@@H]3O[C@H]1C[C@H](N)[C@H](O)[C@H](C)O1	SW480	MTT	48 h	7.05
CC1(P2(=O)CCCCC2)C=CCC=C1	SW480	MTT	72 h	< 4.00
CC(C)C[C@H](NC(=O)[C@@H]1Cc2c(F)c(F)c(c(F)c2F)Sc2ccc(cc2)CC(=O)N[C@@H](C(C)C)C(=O)N1)C(=O)[C@@]1(C)CO1	D283 Med	–	–	7.04
Cc1cc(Nc2ncnc3ccc(NC4=NC(C)(C)CO4)cc23)ccc1Oc1ccn2ncnc2c1	NCI-N87	ATP luminescence	–	7.05
Cc1ccc(NNc2nc3ccc(Br)cc3c(=O)n2-c2ccccc2)cc1	SW480	MTT	48 h	4.07
CN1CCC(NC2CCc3[nH]c4c(C(N)=O)ccc(-c5ccccc5Cl)c4c3C2)CC1 (stereo not shown)	HGC-27	–	96 h	8.02
O=c1c2cc(Cl)cc(Cl)c2nc(NNc2cccc(Cl)c2)n1-c1ccccc1	SW480	MTT	48 h	< 3.70
Nc1ccccc1NC(=O)c1ccc(Cn2cnc3c(Nc4ccc(Br)cc4F)ncnc32)cc1	MM1.S	MTT	72 h	5.83
CN(C)C(=O)Nc1nc2c(Cl)cc(Cl)cc2c(=O)n1-c1ccccc1	SW480	MTT	48 h	< 3.70
Cc1c(C)c2c(c(C)c1O)CCC(C)(COc1ccc(CC3SC(=O)NC3=O)cc1)O2 (stereo not shown)	THLE-2	MTT	–	4.79
O=C(NO)Nc1nc2ccc(Br)cc2c(=O)n1-c1ccccc1	SW480	MTT	48 h	< 3.70
O=C(NO)c1ccc(Cn2cnc3c(Nc4ccc(F)c(Cl)c4)ncnc32)cc1	MM1.S	MTT	72 h	5.57
CN(C)C(=O)Nc1nc2ccc(Br)cc2c(=O)n1-c1ccccc1	SW480	MTT	48 h	< 3.70
O=C(NO)c1ccc(Cn2cnc3c(Nc4cccc([N+](=O)[O-])c4)ncnc32)cc1	MM1.S	MTT	72 h	5.81
NNc1nc2ccc(Br)cc2c(=O)n1-c1ccccc1	SW480	MTT	48 h	3.87
O=P1(c2ccccc2)CCCCC1	SW480	MTT	72 h	< 4.00
